Reference: ChEMBL document CHEMBL3286381 (J Med Chem, 2014)
Activity calls are given as the source filed them. The rule behind the calls is not given here.

Experiments:
[1] = biological target: P2Y purinoceptor 2 (Homo sapiens) (UniProt P41231); experiment: Antagonist activity at human P2Y2 receptor expressed in human 1321N1 cells assessed as effect on UTP-induced effect; assay type: cell-based
[2] = biological target: P2Y purinoceptor 1 (Homo sapiens) (UniProt P47900); experiment: Agonist activity at human P2Y1 receptor expressed in human 1321N1 cells assessed as increase of intracellular calcium level up to 10 uM after 30 mins using fura-2 AM by fluorescence assay; assay type: functional, cell-based
[3] = biological target: P2Y purinoceptor 2 (Homo sapiens) (UniProt P41231); experiment: Agonist activity at human P2Y2 receptor expressed in human 1321N1 cells assessed as increase of intracellular calcium level at 100 uM after 30 mins using fura-2 AM by fluorescence assay; assay type: functional, cell-based
[4] = biological target: T1, Alkaline phosphatase, tissue-nonspecific isozyme (Homo sapiens) (UniProt P05186); experiment: Inhibition of TNAP (unknown origin) using ATP as substrate assessed as inorganic phosphate release at 100 uM after 15 mins relative to control
T1 sequence (whole entry): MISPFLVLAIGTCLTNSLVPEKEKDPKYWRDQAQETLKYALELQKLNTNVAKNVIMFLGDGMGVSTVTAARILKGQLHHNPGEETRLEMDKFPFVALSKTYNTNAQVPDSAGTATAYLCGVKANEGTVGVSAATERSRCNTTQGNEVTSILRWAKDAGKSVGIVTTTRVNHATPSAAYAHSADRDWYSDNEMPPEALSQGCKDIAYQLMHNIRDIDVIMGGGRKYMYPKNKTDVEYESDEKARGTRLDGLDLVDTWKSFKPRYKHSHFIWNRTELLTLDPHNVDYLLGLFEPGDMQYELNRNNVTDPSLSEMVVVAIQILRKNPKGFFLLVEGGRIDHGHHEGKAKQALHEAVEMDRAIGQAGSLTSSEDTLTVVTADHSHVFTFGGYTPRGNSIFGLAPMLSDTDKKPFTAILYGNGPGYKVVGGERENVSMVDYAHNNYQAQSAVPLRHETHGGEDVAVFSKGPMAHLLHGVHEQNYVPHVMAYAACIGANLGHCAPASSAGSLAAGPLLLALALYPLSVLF

P2Y purinoceptor 11 = biological target: T2, P2Y purinoceptor 11 (Homo sapiens, UniProt Q96G91); experiment: Agonist activity at human P2Y11 receptor expressed in human 1321N1 cells assessed as increase of intracellular calcium level after 30 mins using fura-2 AM by fluorescence assay; assay type: functional, cell-based
T2 sequence (Q96G91 whole entry): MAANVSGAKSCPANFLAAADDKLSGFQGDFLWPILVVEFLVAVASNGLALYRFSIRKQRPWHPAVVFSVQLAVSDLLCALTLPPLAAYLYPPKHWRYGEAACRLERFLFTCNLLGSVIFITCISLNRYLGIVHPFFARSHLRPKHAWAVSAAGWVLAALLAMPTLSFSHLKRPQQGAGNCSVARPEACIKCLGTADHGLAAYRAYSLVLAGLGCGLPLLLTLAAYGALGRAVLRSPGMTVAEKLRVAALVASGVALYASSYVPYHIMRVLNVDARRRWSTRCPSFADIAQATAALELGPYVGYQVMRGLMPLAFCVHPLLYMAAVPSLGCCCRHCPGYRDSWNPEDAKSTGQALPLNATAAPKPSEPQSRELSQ

[5] = biological target: T3, P2Y purinoceptor 11 (Homo sapiens) (UniProt Q96G91); experiment: Agonist activity at human P2Y11 receptor expressed in human 1321N1 cells assessed as increase of intracellular calcium level up to 10 uM after 30 mins using fura-2 AM by fluorescence assay; assay type: functional, cell-based
T3 sequence (whole entry): T2 sequence (Q96G91 whole entry)

[6] = biological target: T4, Ectonucleotide pyrophosphatase/phosphodiesterase family member 1 (Homo sapiens, UniProt P22413); experiment: Mixed type inhibition of human NPP1 using pNP-TMP as substrate assessed as dissociation constant for enzyme-inhibitor-substrate complex after 20 mins by Dixon and Cornish-Bowden method
T4 sequence (P22413 whole entry): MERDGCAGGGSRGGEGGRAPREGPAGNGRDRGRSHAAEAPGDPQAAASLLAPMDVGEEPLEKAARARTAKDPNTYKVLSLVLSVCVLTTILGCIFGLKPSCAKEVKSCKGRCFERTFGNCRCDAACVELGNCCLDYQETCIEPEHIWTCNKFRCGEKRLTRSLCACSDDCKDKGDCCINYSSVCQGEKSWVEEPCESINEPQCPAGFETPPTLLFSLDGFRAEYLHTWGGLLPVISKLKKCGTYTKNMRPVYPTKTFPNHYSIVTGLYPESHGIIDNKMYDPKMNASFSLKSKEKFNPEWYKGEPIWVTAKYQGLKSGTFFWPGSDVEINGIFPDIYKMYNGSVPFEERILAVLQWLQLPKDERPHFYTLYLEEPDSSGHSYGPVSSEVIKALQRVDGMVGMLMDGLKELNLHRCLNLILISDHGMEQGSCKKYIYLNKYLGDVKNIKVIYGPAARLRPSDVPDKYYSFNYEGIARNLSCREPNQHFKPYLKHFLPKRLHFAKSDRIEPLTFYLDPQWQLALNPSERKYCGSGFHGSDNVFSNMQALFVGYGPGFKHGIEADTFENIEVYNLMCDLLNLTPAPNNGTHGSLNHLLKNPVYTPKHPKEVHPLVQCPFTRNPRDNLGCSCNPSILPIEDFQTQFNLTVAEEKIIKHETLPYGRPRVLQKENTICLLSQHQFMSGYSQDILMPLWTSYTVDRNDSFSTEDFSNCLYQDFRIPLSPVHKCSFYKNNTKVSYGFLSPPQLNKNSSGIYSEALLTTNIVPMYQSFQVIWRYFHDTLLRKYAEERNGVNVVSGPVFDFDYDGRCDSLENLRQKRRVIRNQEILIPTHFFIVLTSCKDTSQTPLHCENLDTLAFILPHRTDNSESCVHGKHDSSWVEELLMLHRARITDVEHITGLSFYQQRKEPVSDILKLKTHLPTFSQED
Summary of the method: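 Human NPP1 (COS-7 lysate) is tested with pNP-TMP hydrolysis at 37 °C in pH 8.5 Tris buffer, reading p-nitrophenol at […]. Substrate is 25, 50 and 100 μM, and inhibitor is 0, 25, 50 and 100 μM. Inhibition type, Ki and Ki′ (EIS complex dissociation constant) come from Dixon and Cornish–Bowden plots of three independent experiments.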

P2Y purinoceptor 1 (Homo sapiens), sequence (P47900 whole entry): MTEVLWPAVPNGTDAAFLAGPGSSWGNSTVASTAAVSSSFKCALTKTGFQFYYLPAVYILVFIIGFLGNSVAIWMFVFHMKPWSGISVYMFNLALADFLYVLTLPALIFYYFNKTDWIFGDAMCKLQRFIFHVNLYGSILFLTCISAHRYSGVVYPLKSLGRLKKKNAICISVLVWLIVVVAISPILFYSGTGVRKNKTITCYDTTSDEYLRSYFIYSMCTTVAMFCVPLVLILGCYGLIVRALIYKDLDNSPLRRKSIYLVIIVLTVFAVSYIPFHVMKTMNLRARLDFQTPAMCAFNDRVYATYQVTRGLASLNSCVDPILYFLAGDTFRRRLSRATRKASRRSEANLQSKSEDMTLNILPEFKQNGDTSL
P2Y purinoceptor 2 (Homo sapiens), sequence (P41231 whole entry): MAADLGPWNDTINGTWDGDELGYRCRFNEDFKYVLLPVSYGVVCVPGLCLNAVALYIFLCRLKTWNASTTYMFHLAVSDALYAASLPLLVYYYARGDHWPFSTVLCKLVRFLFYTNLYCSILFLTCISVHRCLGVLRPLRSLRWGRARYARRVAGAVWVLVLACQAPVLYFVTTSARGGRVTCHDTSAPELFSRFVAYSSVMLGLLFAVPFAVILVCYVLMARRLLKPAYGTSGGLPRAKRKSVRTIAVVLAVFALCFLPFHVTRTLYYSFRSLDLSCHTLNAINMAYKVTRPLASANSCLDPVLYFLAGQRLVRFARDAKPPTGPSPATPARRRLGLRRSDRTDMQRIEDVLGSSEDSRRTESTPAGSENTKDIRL

SMILES	inhibition [1]	Activity [2]	Activity [3]	inhibition [4] [%]	EC50 (P2Y purinoceptor 11) [µM]	Activity [5]	Ki [6] [µM]
Nc1ncnc2c1ncn2[C@@H]1O[C@H](COP(=O)(O)CP(=O)(O)OP(O)(O)=S)[C@@H](O)[C@H]1O	inactive	inactive	inactive	8			
Nc1ncnc2c1ncn2[C@@H]1O[C@H](CO[P@@](O)(=S)OP(=O)(O)CP(=O)(O)O)[C@@H](O)[C@H]1O		inactive			0.9		
Nc1ncnc2c1ncn2[C@@H]1O[C@H](CO[P@](O)(=S)OP(=O)(O)C(Cl)(Cl)P(=O)(O)O)[C@@H](O)[C@H]1O	inactive	inactive	inactive	17			
Nc1ncnc2c1ncn2[C@@H]1O[C@H](CO[P@](O)(=S)OP(=O)(O)CP(=O)(O)O)[C@@H](O)[C@H]1O		inactive				inactive	4.5
Nc1ncnc2c1ncn2[C@@H]1O[C@H](CO[P@@](O)(=S)OP(=O)(O)C(Cl)(Cl)P(=O)(O)O)[C@@H](O)[C@H]1O		inactive					
